Laboratory results reported in ChEMBL document CHEMBL2177082, “Identification of a promising drug candidate for the treatment of type 2 diabetes based on a P2Y(1) receptor agonist” (J Med Chem, 2012).
Each block holds one molecule with its values, some of them ahead of it. The source made the active and inactive calls. The rule behind the calls is not given here.

How the values were obtained:
P2Y purinoceptor 1 [1] = target: P2Y purinoceptor 1 (Meleagris gallopavo, UniProt P49652); experiment: Agonist activity at turkey P2Y1R expressed in 1321N1 cells assessed as increase in intracellular calcium concentration by spectrofluorimetry; format: functional, cell-based
Summary of the method: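 Cell suspensions were treated with nucleotide at various concentrations at 37 °C in 10 mM Hepes-buffered saline pH 7.4 with 1 mM CaCl2 and 1 mM MgCl2. Maximal [Ca2+]i rise was read by dual-excitation spectrofluorometry and fitted to give EC50. Three experiments on separate days.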

Mus musculus [2] = experiment: Antidiabetic activity in overnight fasted CD1 mouse assessed as reduction in blood glucose level at 30 mg/kg body weight, iv administered 10 mins post glucose challenge; format: functional, organism-based; design: dose 30 mg/kg
[3] = target: P2Y purinoceptor 2 (Homo sapiens) (UniProt P41231); experiment: Agonist activity at P2Y2R; format: functional
[4] = target: P2Y purinoceptor 4 (Homo sapiens) (UniProt P51582); experiment: Agonist activity at P2Y4R; format: functional
[5] = target: P2Y purinoceptor 6 (Homo sapiens) (UniProt Q15077); experiment: Agonist activity at P2Y6R; format: functional
Mus musculus [6] = experiment: Antiplatelet activity in Balb/c mouse assessed as inhibition of ADP-induced aggregation measuring prolongation of bleeding time at 30 mg/kg body weight, iv; format: functional
Summary of the method: (§1)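 Anaesthetised Balb/c mice given compound iv (0.3, 3 or 30 mg/kg) or saline. Five minutes later 2 mm of the tail tip was cut and the tail placed vertically in saline. Time to first arrest of bleeding (no bleeding for 20 s) was recorded. Bars are standard deviation.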

Rattus norvegicus [7] = experiment: Antiplatelet activity in Lewis rat assessed as inhibition of ADP-induced aggregation measuring prolongation in bleeding time at 10 mg/kg body weight, po administered 30 mins prior to tail incision measured after 5 mins; format: functional, organism-based; design: dose 10 mg/kg
Summary of the method: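 Anesthetized Lewis rats (n = 5) were dosed orally 30 min before the tail was cut. Then 2 mm of tail tip was removed and the tail was placed upright in a saline-filled tube. Time to first arrest of bleeding (no bleeding for 20 s) was recorded.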

Serum [8] = experiment: Ratio of half life of compound to half life of ADP in human serum at 40 mM by HPLC; format: ADME, cell-free; conditions: 40000 µM
Summary of the method: (§2)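 Serum came from a healthy volunteer's whole blood (12 h at 4 °C, spun 1500g, stored at −80 °C). A 40 mM stock in water was mixed with serum and RPMI-1640 (1:3 serum:medium) and incubated at 37 °C for up to 24 h.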

[9] = (§3) Half life in human serum at 40 mM by HPLC; format: ADME, cell-free; summary of the method: as §2
P2Y purinoceptor 1 [10] = target: T1, P2Y purinoceptor 1 (Rattus norvegicus, UniProt P49651); experiment: Agonist activity at rat P2Y1R expressed in HEK293 cells assessed as release of intracellular calcium by fluorescence based assay; format: functional, cell-based
[11] = target: P2Y purinoceptor 1 (Rattus norvegicus) (UniProt P49651); experiment: Agonist activity at rat P2Y1R assessed as glucose-dependent insulin secretion relative to control; format: functional
P2Y purinoceptor 1 [12] = target: T1, P2Y purinoceptor 1; experiment: Agonist activity at rat P2Y1R assessed as glucose-dependent insulin secretion; format: functional
Serum [13] = experiment: as §3; format: ADME, cell-free; conditions: 40000 µM; summary of the method: as §2
[14] = Metabolic stability in human serum assessed as hydrolysis of compound at 40 mM incubated for 24 hrs measured after every 1 hr over 24 hrs by HPLC; format: ADME, cell-free; conditions: read-out: Drug metabolism
Summary of the method: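 40 mM stock in water, 4.5 μL, combined with 180 μL human serum (healthy volunteer) and 540 μL RPMI-1640 and incubated at 37 °C for up to 24 h. Aliquots were heated to 80 °C for 30 min, cleaned up, and analysed by HPLC. Heat-only controls were run without serum. Hydrolysis was followed from the change in HPLC peak area.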

[15] = Half life in Tris buffer at pH 9.8 at 0.2 mg by HPLC in presence of alkaline phosphatase; format: physicochemical; conditions: in vitro
Summary of the method: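 Compound 0.2 mg incubated with calf intestine alkaline phosphatase 12.5 units in Tris-HCl/MgCl2 at final pH 9.8 and 37 °C. Sampled hourly for 8 h; reaction stopped at 80 °C for 15 min. Samples passed through an anion-exchange cartridge. Half-life from change in HPLC peak area.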

[16] = Chemical stability in HCL/KCL buffer at pH 1.4 assessed as hydrolysis rate constant of compound at 1.5 mg incubated for 24 hrs measured after every 1 hr over 12 hrs by HPLC; format: physicochemical; conditions: pH 1.4, 24 h
Summary of the method: (§4)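 Diastereomeric mixture, 1.5 mg, dissolved in 0.2 M HCl/KCl buffer adjusted to pH 1.4 and kept at 37 °C with hourly sampling. Parent HPLC peak integrated over time (TEAA/acetonitrile 88:12) and fitted to pseudo-first-order kinetics to give rate constant and t1/2.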

[17] = Half life in HCL/KCL buffer at pH 1.4 at 1.5 mg by HPLC; format: physicochemical; summary of the method: as §4
Rattus norvegicus [18] = experiment: Antidiabetic activity in overnight fasted Wister Han rat assessed as reduction in blood glucose level at 30 mg/kg body weight, iv administered 10 mins post glucose challenge measured within 45 mins (reference value: 155 mg/dl); format: functional
Mus musculus [19] = experiment: Antidiabetic activity in STZ treated fasted ICR mouse assessed as reduction in blood glucose level at 30 mg/kg body weight, iv administered 10 min post glucose challenge measured over 15 to 120 mins; format: functional, organism-based; design: dose 30 mg/kg
Summary of the method: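 Male ICR mice given STZ 100 mg/kg IP after 4 h fast. On day 10, after ~16 h overnight fast, oral D-glucose 1 g/kg was given at 0 min. Compound was dosed iv at 7.5, 15 or 30 mg/kg 10 min after glucose; saline controls. Blood glucose by glucometer at 15, 30, 60 and 120 min. n = 5.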

Rattus norvegicus [20] = experiment: Antiplatelet activity in Lewis rat assessed as inhibition of ADP-induced aggregation measuring prolongation in bleeding time at 30 mg/kg body weight, po administered 30 mins prior to tail incision measured after 5 mins; format: functional, organism-based; design: dose 30 mg/kg
Summary of the method: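 Lewis rats given compound 30 mg/kg or aspirin 10 mg/kg PO 30 min before tail incision; n = 5. 2 mm tail tip cut, tail placed in saline. Time to first bleeding arrest (20 s without bleeding) was recorded, and blood volume was judged against calibrated volumes after brief 600g spin.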

Platelet = experiment: Antiplatelet activity in human platelet rich plasma assessed as inhibition of ADP-induced platelet aggregation measured after 6 mins by aggregometry; format: functional
Summary of the method: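 Human PRP obtained by centrifuging plasma at 4400g for 30 s. PRP was incubated 15 min at 37 °C with compound (0.3–10 μM), then aggregation was induced with ADP 10 μM and read after 6 min on a platelet aggregation profiler. Prasugrel metabolite 10 μM served as positive control. One donor, duplicates.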

[21] = target: P2Y purinoceptor 12 (Homo sapiens) (UniProt Q9H244); experiment: Antagonist activity at human P2Y12R expressed in […] cells assessed as intracellular calcium level in presence of ADP; format: functional, cell-based
Mus musculus [22] = experiment: Antidiabetic activity in db+/db- diabetic mouse model assessed as reduction in blood glucose level at 30 mg/kg body weight, iv administered 10 min post glucose challenge measured over 15 to 120 mins; format: functional, organism-based; design: dose 30 mg/kg
Summary of the method: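 Male db+/db− mice, 8 weeks old, grouped by body weight and glucose, then fasted overnight. Oral glucose 2 g/kg by gavage. Compound 30 mg/kg iv as in the naive-animal OGTT; n = 5. Blood glucose by glucometer at −30, 0, 15, 30, 60 and 120 min.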

Mus musculus [23] = experiment: Antiplatelet activity in Balb/c mouse assessed as inhibition of ADP-induced aggregation measuring prolongation in bleeding time at 30 mg/kg body weight, iv administered prior to tail incision measured after 5 mins relative to active clopidogrel metabolite R-361015; format: functional; summary of the method: as §1
[24] = Antiplatelet activity in human platelet rich plasma assessed as inhibition of ADP-induced platelet aggregation at 0.3 to 10 uM measured after 6 mins by aggregometry relative to control; format: functional
Summary of the method: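 Human platelet-rich plasma was obtained by spinning normal human plasma at 4400g for 30 s. PRP was incubated 15 min at 37 °C, then aggregation was induced with ADP (10 μM) and read after 6 min on a platelet aggregation profiler. PRP came from one subject, tested in duplicate. Prasugrel metabolite at 10 μM served as the positive control.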

Sequence of P2Y purinoceptor 2 (Homo sapiens) (P41231 whole entry): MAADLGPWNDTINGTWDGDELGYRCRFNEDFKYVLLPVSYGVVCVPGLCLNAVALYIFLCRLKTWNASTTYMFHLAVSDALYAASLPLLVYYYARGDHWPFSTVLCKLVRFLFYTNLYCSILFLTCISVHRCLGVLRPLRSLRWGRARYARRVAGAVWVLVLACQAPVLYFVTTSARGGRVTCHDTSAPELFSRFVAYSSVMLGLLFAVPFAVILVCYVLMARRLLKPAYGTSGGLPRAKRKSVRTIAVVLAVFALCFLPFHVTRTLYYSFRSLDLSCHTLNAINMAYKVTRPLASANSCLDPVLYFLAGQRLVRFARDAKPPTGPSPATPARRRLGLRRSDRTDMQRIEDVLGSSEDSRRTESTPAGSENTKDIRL
Sequence of P2Y purinoceptor 4 (Homo sapiens) (P51582 whole entry): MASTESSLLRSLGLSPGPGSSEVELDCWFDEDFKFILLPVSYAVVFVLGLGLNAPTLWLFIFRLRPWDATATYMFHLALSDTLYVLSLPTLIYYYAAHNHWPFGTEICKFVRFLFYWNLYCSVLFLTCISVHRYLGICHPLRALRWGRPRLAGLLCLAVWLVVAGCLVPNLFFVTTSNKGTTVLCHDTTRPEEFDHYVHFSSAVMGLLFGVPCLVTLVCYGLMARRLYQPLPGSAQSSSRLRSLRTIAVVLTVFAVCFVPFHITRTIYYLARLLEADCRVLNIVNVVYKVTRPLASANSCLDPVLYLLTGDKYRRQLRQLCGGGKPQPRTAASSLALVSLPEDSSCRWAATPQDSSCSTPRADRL
Sequence of P2Y purinoceptor 6 (Homo sapiens) (Q15077 whole entry): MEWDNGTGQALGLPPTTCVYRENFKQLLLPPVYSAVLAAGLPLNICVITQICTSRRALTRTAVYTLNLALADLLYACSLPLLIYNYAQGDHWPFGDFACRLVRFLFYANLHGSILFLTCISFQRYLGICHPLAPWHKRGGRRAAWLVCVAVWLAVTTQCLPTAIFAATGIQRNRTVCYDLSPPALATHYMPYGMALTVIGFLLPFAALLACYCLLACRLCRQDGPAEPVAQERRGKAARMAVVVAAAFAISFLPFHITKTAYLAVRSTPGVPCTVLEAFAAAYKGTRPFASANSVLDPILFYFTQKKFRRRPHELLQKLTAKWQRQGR
Sequence of P2Y purinoceptor 1 (Meleagris gallopavo, UniProt P49652) (P49652 whole entry): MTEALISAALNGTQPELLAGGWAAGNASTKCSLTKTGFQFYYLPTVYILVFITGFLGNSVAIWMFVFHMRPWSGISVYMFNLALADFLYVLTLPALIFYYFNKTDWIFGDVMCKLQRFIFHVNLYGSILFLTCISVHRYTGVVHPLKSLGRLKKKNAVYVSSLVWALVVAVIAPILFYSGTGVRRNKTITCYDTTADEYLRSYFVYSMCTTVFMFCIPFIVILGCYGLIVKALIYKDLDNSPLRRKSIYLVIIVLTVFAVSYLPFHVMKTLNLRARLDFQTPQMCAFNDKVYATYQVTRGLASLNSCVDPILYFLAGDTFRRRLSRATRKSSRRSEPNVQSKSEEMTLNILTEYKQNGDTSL
T1 sequence (P49651 whole entry): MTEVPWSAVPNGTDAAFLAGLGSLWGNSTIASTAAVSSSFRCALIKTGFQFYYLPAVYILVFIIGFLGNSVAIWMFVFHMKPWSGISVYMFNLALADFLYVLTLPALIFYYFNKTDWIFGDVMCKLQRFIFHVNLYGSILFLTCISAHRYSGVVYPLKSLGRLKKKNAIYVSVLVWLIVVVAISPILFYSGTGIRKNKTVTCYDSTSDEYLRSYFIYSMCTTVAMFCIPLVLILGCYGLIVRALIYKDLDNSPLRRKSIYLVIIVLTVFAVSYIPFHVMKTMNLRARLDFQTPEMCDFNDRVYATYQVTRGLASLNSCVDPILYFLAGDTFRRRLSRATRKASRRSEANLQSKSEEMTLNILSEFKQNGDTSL
Sequence of P2Y purinoceptor 12 (Homo sapiens) (Q9H244 whole entry): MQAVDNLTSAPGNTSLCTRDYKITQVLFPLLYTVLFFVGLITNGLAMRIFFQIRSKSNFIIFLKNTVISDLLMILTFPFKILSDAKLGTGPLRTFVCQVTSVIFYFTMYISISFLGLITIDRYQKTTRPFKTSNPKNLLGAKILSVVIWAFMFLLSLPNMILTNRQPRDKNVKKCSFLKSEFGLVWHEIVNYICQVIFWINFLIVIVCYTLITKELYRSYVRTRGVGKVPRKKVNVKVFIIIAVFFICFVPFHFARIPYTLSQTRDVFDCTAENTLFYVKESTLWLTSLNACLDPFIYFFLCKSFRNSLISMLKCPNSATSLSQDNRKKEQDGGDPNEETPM
Sequence of P2Y purinoceptor 1 (Rattus norvegicus) (P49651 whole entry): as the sequence (P49651 whole entry) above

Compound: B[P@](=O)(OC[C@H]1O[C@@H](n2cnc3c(N)ncnc32)[C@H](O)[C@@H]1O)OP(=O)(O)O
EC50 (P2Y purinoceptor 1 [1]): 960 nM

Compound: B[P@](=O)(OC[C@H]1O[C@@H](n2cnc3c(N)nc(SC)nc32)[C@H](O)[C@@H]1O)OP(=O)(O)O
Activity (Mus musculus [2]): inactive
EC50 (P2Y purinoceptor 1 [1]): 1100 nM

Compound: BP(=O)(OC[C@H]1O[C@@H](n2cnc3c(N)ncnc32)[C@H](O)[C@@H]1O)OP(=O)(O)O (stereo not given in full)
Activity [3]: inactive
Activity [4]: inactive
Activity [5]: inactive

Compound: CC(=O)Oc1cc2c(s1)CCN(C(C(=O)C1CC1)c1ccccc1F)C2 (stereo not given)
Time (Mus musculus [6]): 9 min

Compound: CC(=O)Oc1ccccc1C(=O)O
inhibition (Rattus norvegicus [7]): Active

Ratio (Serum [8]): 7
half-life at 40000 µM [9]: 14 h
EC50 (P2Y purinoceptor 1 [1]): 140 nM
Compound: B[P@@](=O)(OC[C@H]1O[C@@H](n2cnc3c(N)nc(SC)nc32)[C@H](O)[C@@H]1O)OP(=O)(O)OP(=O)(O)OC[C@H]1O[C@@H](n2cnc3c(N)nc(SC)nc32)[C@H](O)[C@@H]1O.CCCCN(CCCC)CCCC.CCCCN(CCCC)CCCC.CCCCN(CCCC)CCCC

EC50 (P2Y purinoceptor 1 [10]): 2.6 nM
fold change (FC) [11]: 9
EC50 (P2Y purinoceptor 1 [12]): 28.1 nM
Compound: B[P@@](=O)(OC[C@H]1O[C@@H](n2cnc3c(N)nc(SC)nc32)[C@H](O)[C@@H]1O)OP(=O)(O)OP(=O)(O)O

Ratio (Serum [8]): 7
half-life at 40000 µM [9]: 14 h
EC50 (P2Y purinoceptor 1 [1]): 190 nM
Compound: B[P@](=O)(OC[C@H]1O[C@@H](n2cnc3c(N)nc(SC)nc32)[C@H](O)[C@@H]1O)OP(=O)(O)OP(=O)(O)OC[C@H]1O[C@@H](n2cnc3c(N)nc(SC)nc32)[C@H](O)[C@@H]1O.CCCCN(CCCC)CCCC.CCCCN(CCCC)CCCC.CCCCN(CCCC)CCCC (single isomer, unassigned)

Compound: CSc1nc(N)c2ncn([C@@H]3O[C@H](COP(=O)(O)OP(=O)(O)O)[C@@H](O)[C@H]3O)c2n1
t1/2 (Serum [13]): 23 h
metabolised at 24 h, 40000 µM [14]: 50%
t1/2 [15]: 4.5 h

Compound: Nc1ncnc2c1ncn2[C@@H]1O[C@H](COP(=O)(O)OP(=O)(O)O)[C@@H](O)[C@H]1O [ADENOSINE DIPHOSPHATE]
t1/2 (Serum [13]): 2 h
t1/2 [15]: 4 h

Compound: [BH3-]P(=O)(OC[C@H]1O[C@@H](n2cnc3c(N)nc(SC)nc32)[C@H](O)[C@@H]1O)OP(=O)([O-])[O-].[Na+].[Na+].[Na+] (mixture of isomers)
Activity [3]: inactive
Activity [4]: inactive
Drug degradation [16]: 2 ×10⁻⁵ /s
half-life [17]: 7.3 h
metabolised at 24 h, 40000 µM [14]: 30%
Activity [5]: inactive

Activity [3]: inactive
Activity [4]: inactive
Activity [5]: inactive
Compound: BP(=O)(OC[C@H]1O[C@@H](n2cnc3c(N)nc(SC)nc32)[C@H](O)[C@@H]1O)OP(=O)(O)OP(=O)(O)OC[C@H]1O[C@@H](n2cnc3c(N)nc(SC)nc32)[C@H](O)[C@@H]1O.CCCCN(CCCC)CCCC.CCCCN(CCCC)CCCC.CCCCN(CCCC)CCCC (mixture of isomers)

Compound: [BH3-][P@@](=O)(OC[C@H]1O[C@@H](n2cnc3c(N)ncnc32)[C@H](O)[C@@H]1O)OP(=O)([O-])[O-].[Na+].[Na+].[Na+]
t1/2 (Serum [13]): 3.5 h
t1/2 [15]: 4.2 h
EC50 (P2Y purinoceptor 1 [1]): 220 nM

Compound: [BH3-][P@@](=O)(OC[C@H]1O[C@@H](n2cnc3c(N)nc(SC)nc32)[C@H](O)[C@@H]1O)OP(=O)([O-])[O-].[Na+].[Na+].[Na+]
Activity (Rattus norvegicus [18]): 87 mg/dL
Activity (Mus musculus [19]): Active
inhibition (Rattus norvegicus [20]): Active
inhibition (Platelet): Active
half-life at 40000 µM [9]: > 24 h
Activity [21]: Active
Activity (Mus musculus [22]): Active
fold change (FC) (Mus musculus [23]): 1.5
fold change (FC) [24]: 3
Time (Mus musculus [6]): 16 min
t1/2 [15]: 6 h
